Screens (PubChem BioAssay)
NR2E3 ag-1 = agonists of human nuclear receptor NR2E3 | GST-NR2E3/biotin-RetCOR TR-FRET, 1536-well | inhibition of corepressor binding, % at 4.78 µM | 320,000 tested, 0.12% active | AID 2300;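 active = percent inhibition above the cutoff of mean plus 3 SD of all tested compounds, set per screening campaign, cut at about 20% in these data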;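 note: 0% = DMSO wells and 100% = biotin wells as full block of FRET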
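System: GST-NR2E3 and biotin-RetCOR proteins; probe or stimulus: 7 nM biotin-RetCOR; doses: compound at 4.8 µM, single dose; schedule: Compound–protein incubation for 5 h at 4 °C; detection: time-resolved FRET; read-out: percent inhibition; controls: biotin wells as high control, 0.6% DMSO wells as low control; format: 1536-well plates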
NR2E3 ag-2 = agonists of human NR2E3 nuclear receptor; CHO-S Gal4-NCOR/VP16-NR2E3 two-hybrid, luciferase; inhibition of corepressor binding, % at 3.98 µM; 360,000 tested, 0.35% active; Q9Y5X4; AID 602229;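 active = inhibition above the mean of all tested compounds plus 3 SD, cut at about 70% in these data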;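 note: 0% = DMSO with NR2E3 transfected cells and 100% = cells lacking NR2E3 construct; higher means lower luciferase signal from less NR2E3 corepressor binding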
NR1D1 modulator = modulators of human Rev-erb alpha DNA binding; P20393; Rev-erbα–FITC-DNA binding, fluorescence polarization, 90 min; activity, % at 10 µM; 370,000 tested, 0.79% active; AID 1259318;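 active = activity above about 14%, limit read from the data; passing the limit was not always enough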;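 note: 0% = DMSO wells with 35 nM protein and 100% = DMSO wells with 750 nM protein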
Target sequence (P20393 whole entry, looked up): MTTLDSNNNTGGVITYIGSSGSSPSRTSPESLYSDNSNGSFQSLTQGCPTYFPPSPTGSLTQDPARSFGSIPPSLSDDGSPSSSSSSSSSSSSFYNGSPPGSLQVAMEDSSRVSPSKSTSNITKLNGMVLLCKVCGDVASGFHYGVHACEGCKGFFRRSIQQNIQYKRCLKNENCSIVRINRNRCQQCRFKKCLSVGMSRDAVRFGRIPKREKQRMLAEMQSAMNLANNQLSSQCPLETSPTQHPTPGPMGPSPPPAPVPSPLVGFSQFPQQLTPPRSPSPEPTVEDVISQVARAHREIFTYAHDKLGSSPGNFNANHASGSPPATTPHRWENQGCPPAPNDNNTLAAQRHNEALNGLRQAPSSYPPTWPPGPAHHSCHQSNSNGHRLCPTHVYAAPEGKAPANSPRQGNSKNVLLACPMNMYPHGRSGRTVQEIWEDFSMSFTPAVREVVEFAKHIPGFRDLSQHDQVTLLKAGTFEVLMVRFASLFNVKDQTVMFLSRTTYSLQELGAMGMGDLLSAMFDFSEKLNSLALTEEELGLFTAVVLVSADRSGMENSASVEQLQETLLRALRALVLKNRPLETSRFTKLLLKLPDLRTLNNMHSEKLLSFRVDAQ
SKN-1 inh = C. elegans SKN-1 inhibition; 360,000 tested, 0.49% active; C. elegans VP596 Pgst-4::GFP/RFP ratio, acrylamide-induced, 24 h; AID 624304; inhibition, % at 21.8 µM;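 active = interference check ratio from 0.5 to 1.5 plus GFP to RFP signal ratio inhibition reaching or exceeding a fixed threshold, cut at about 30% in these data, passing the limit was not always enough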
MT1-MMP act inh = blocks activation of human MT1-MMP; P50281; GFP/RFP ratio change, % at 20 µM; AID 651647; HT1080 RFP-PRO-GFP cells, GFP/RFP ratio fluorescence, overnight; percent of plate control window, DMSO zero; 360,000 tested, 0.061% active;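 active = GFP/RFP ratio change of at least 30% with cell ATP level not reduced by more than half and red fluorescence within 50% of control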
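Assay system: HT1080 RFP-PRO-GFP cells | Dosing: 20 µM single dose, 1% DMSO | Incubation: Cells overnight before dosing, compound overnight, 37 °C, 5% CO2 | Evaluation: GFP/RFP fluorescence ratio | Control set: DMSO-only wells and HT1080 RFP-L50D-GFP cell wells as references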
PG9 Ab binder = small molecules binding HIV-1 gp120 antibody PG9. TR-FRET gp120-PG9 antibody binding. AID 624416. inhibition, % at 6.7 µM. 360,000 tested, 0.43% active; in the data active = inhibition above about 8.5%
Active calls of the source: *; . = no result given. A selection: hits, their analogues and other compounds. The true share with any hit is near 1.9%.

SMILES	NR2E3 ag-1	NR2E3 ag-2	NR1D1 modulator	SKN-1 inh	MT1-MMP act inh	PG9 Ab binder
CC(c1ccccc1)N1C(=O)c2cccnc2C1=O (stereo not given)	6	-22	-6	39*	3	-1
COc1ccc(-c2csc(Nc3ccccc3)n2)cc1	-1	-112	-2	35*	2	-1
CC(C)(C)OC(=O)CC[C@@H](C(=O)NCCCCCCCCCCC(=O)N1CCN(C(=O)OC(C)(C)C)CC1)n1cc(CCCCCNC(=O)OC(C)(C)C)nn1	3	-3	7	2	6	2
O=C(N[C@H](C(=O)N1CCC[C@H]1C(=O)NCc1ccccc1)C1CCCCC1)c1ccccc1	.	.	-6	.	.	-3
Nc1cccc2cc(S(=O)(=O)O)ccc12	.	5	-16	51*	4	-6
CC(OC(=O)/C(C#N)=C/c1ccc(N(C)C)cc1)C(=O)N(C)c1ccccc1 (stereo not given)	1	9	12	46*	-50	0
COc1cc(NCCCCC(C)N)c2nccc(C)c2c1 (stereo not given)	.	-18	-17	36*	-13	-5
O=C(CN1CCN(S(=O)(=O)N2CCCCC2)CC1)Nc1cc(Cl)cc(Cl)c1	-2	-16	2	37*	3	-1
O=[N+]([O-])c1cc(CN2CCCC2)ccc1Sc1ccc(Cl)cc1	0	34	0	52*	-2	1
CC(C)c1nnc(NC(=O)c2nc(S(=O)(=O)Cc3ccc(F)cc3)ncc2Cl)s1	5	24	-2	6	1	0
C[C@@H]1CN([C@@H](C)CO)C(=O)CCCn2cc(nn2)CO[C@H]1CN(C)S(C)(=O)=O	.	.	6	.	.	0
O=C(O)CNS(=O)(=O)c1ccc(Br)s1	-3	-19	-3	-1	7	-2
Clc1cccc(OCc2nc(-c3ccncc3)no2)c1	0	-41	-3	48*	1	-3
CSc1ccc(CN(C)C(=O)c2cccc(S(=O)(=O)N3CCN(Cc4ccccc4)CC3)c2)cc1	2	71*	13	-6	-3	1
Nc1ccn([C@@H]2O[C@H](C(=O)N[C@H](Cc3ccccc3)C(=O)N3CCN(CC(=O)N4CCCC4)CC3)[C@@H](O)[C@H]2O)c(=O)n1	.	.	4	.	.	-3
N#CC(c1ccc(Cl)cc1)c1ccc2c(C(F)(F)F)cc(C(F)(F)F)nc2n1 (stereo not given)	0	62	4	37*	-17	-1
Cc1[nH]n2c(=O)cc(C(C)C)nc2c1-c1ccccc1	0	7	1	-16	1	2
CCS(=O)(=O)Nc1ccc2c(c1)C(=O)N(C)[C@@H]1CC[C@H](CC(=O)NCCCN3CCOCC3)O[C@H]1CO2	.	.	1	.	.	.
N#Cc1c(SCC(N)=O)nc(-c2ccccc2)c2c1CCCC2	1	-35	6	18	-1	4
Cc1ccc(-c2nc(=S)c3c(n2CCN2CCOCC2)CC(C)(C)OC3)cc1	1	-9	-5	36*	-6	-1
CCOc1cccc2cc(C(=O)N3CCc4ccccc43)c(=O)oc12	-2	-15	-6	47*	3	0
CN(N=O)c1ccc(CC2CCc3ccccc32)cc1 (stereo not given)	.	-65	2	44*	3	4
C[C@@H]1O[C@@H](OC[C@H]2OC(Oc3c(-c4ccc(OCCO)c(OCCO)c4)oc4cc(OCCO)cc(O)c4c3=O)[C@H](O)[C@@H](O)[C@@H]2O)[C@H](O)[C@H](O)[C@H]1O (stereo not given in full)	.	.	15	.	.	.
O=C(NCc1ccccc1)[C@H]1CCCN1C(=O)[C@H]1CCCN1C(=O)c1ccc(F)cc1	.	.	-10	.	.	-1
COc1ccccc1C(=O)Nc1ccc2ccccc2c1	-2	-124	-3	48*	-5	1
SMILES	NR2E3 ag-1	NR2E3 ag-2	NR1D1 modulator	SKN-1 inh	MT1-MMP act inh	PG9 Ab binder
Cn1ncc(C#N)c1/N=C/N1CCCC1	-4	12	7	42*	1	1
CCCC(C)C(=O)NCc1ccccc1OC (stereo not given)	-1	-19	-4	41*	8	-1
COCc1cc(C)nc(SCC(=O)Nc2ccc(C)c(C)c2)c1C#N	2	-31	-1	45*	-5	-1
Clc1ccc(-c2nnc(-c3ccccc3)o2)c(Cl)c1	-1	-126	-9	69*	1	0
FC(F)(F)c1cc(-c2cccs2)nc(-n2cc(Br)cn2)n1	0	14	3	45*	0	1
COc1cccc(/C=C/C(=O)c2ccc(NC3=NCCCS3)cc2)c1	5	-5	-1	18	1	0
O=C(Nc1nc2ncccn2c1-c1ccccc1)C1CC1	.	.	0	.	.	.
O=C(C1CCCCC1)N1CCN(S(=O)(=O)c2ccc(Cl)cc2)CC1	0	17	4	37*	-1	-2
CCc1ccccc1Nc1ncnc2ccccc12	-1	-13	-7	19	6	-3
COc1ccc(C(=O)Nc2nc(-c3cccs3)cs2)cc1	2	-131	4	46*	-8	-4
COc1ccc(C(=O)N2CCC[C@H]2C(=O)N2CCC[C@@H]2C(=O)NCc2ccccc2)cc1F	.	.	-5	.	.	-2
CCOc1ccc(/C=C/C2=Cc3c(sc(NC(=O)CSc4n[nH]c(N)n4)c3C#N)C(C)(C)C2)cc1	-1	-34	-2	37*	-48	-2
COC(=O)/C=c1/sc2n(c1=O)CCN=2	1	-24	-2	8	-1	0
COc1ccc(-c2nnc(-c3ccc(Br)o3)o2)cc1OC	-1	-48	3	36*	2	-2
Cc1ccc(-n2c(SCc3cccc(F)c3)nnc2-c2cccc(C)c2)cc1	.	.	-5	.	.	.
Clc1ccc(Nc2ncnc3ccc(Br)cc23)cc1	13	-17	24	36*	-27	2
COC(=O)c1c(-c2ccc(OC)cc2)c2c(c3c4cc(OC)ccc4n(C(=O)c4ccccc4)c13)C(=O)N(C)C2	.	.	5	.	.	0
Cc1nnc(NC(=O)c2sc3ccccc3c2Cl)s1	3	-185	4	13	4	4
COC(=O)[C@@H]1C[C@@]2(c3ccccc3)c3ccccc3N(S(=O)(=O)c3ccccc3)[C@H]2N1C(=O)CNC/C=C(\C)CCC=C(C)C	.	.	-2	.	.	.
COCc1[nH]nc2c1C(c1ccc(Br)cc1)N(Cc1ccccc1)C2=O (stereo not given)	.	.	-6	.	.	0
CCN=C1S/C(=C/c2cc(C)n(-c3ccc(Cl)cc3F)c2C)C(=O)N1CC	.	.	2	.	.	.
[O-]C1=N/[N+](=C/c2ccccc2Cl)CC1	0	-4	-2	35*	7	1
CCCCn1nnnc1C1c2ccccc2OCC(=O)N1Cc1ccc2c(c1)OCO2 (stereo not given)	.	.	2	.	.	.
c1ccc(OCCSc2nc3ccccc3o2)cc1	4	-30	-2	39*	2	1
